# Reference: PubChem BioAssay AID651654 (Broad Institute, 2012)
# “And” between values parts separate entries of the source, which are not always exact repeats. Equal values may be shown once. Out of some 360,000 compounds screened, about 740 (0.21%) were called active.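 How the source made its calls: active means mean lysis activity across replicates of at least 80%, whatever share of replicates individually reach that level; inactive means mean lysis activity below 80%.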 For the sample, actives were picked, then their nearest neighbours and some compounds at random.
# Assay: Cryptococcus neoformans cell lysis inducers, primary screen, AK release luminescence, single concentration (AID 651654)
# Conditions: C. neoformans lysis, adenylate kinase release luminescence, 4 h; at 15 µM; hits give high values; normalised: neutral wells 0, clomiphene wells 100
# Summary of the method: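 Assay system: C. neoformans cells. Amount: yeast cell density of 5 × 10^6 cells/mL. Technique: AK luminescence. Buffer or medium: YPD. Times: static 4 h at 37 °C with compound, 1 h detection. Dosing: single-point compound dose. Read-out: lysis from increased AK signal.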
row,SMILES,lysis activity
1,O=C(CN1CCOCC1)NC[C@@H]1N[C@@H](CO)[C@@H]1c1ccc(-c2ccccc2)cc1,4.94% (inactive)
2,COC(=O)C[C@@H]1CC[C@@H]2[C@H](COc3ccc(NC(=O)Nc4cccc(F)c4)cc3C(=O)N2C)O1,5.11% (inactive)
3,C[C@@H]1CN([C@H](C)CO)C(=O)Cc2cc(NC(=O)Nc3cccc4ccccc34)ccc2O[C@@H]1CN(C)Cc1ccc(C(F)(F)F)cc1,0.378% (inactive)
4,C[C@H]1CN([C@@H](C)CO)C(=O)c2cc(NS(=O)(=O)c3cn(C)cn3)ccc2O[C@H]1CN(C)CC1CCCCC1,-5.59% (inactive)
5,CC(C)C#Cc1ccc2c(c1)O[C@H](CN(C)Cc1ccccc1)[C@H](C)CN([C@@H](C)CO)S2(=O)=O,14.5% (inactive)
6,O=C(C[C@@H]1CC[C@H](NC(=O)Nc2ccc(F)cc2)[C@H](CO)O1)NCc1ccccn1,-0.684% (inactive)
7,Cc1ccc(S(=O)(=O)N(C)C[C@H]2OCc3ccccc3-c3ccccc3C(=O)N([C@@H](C)CO)C[C@@H]2C)cc1,-0.134% (inactive)
8,O=C(C[C@H]1CC[C@@H]2[C@H](COC[C@@H](O)CN2C(=O)Nc2ccc(Cl)cc2)O1)NC1Cc2ccccc2C1,-3.01% (inactive)
9,C[C@@H]1CN([C@H](C)CO)C(=O)c2cc(NS(=O)(=O)c3cn(C)cn3)ccc2O[C@@H](C)CCCCO[C@H]1CN(C)C,109% (active)
10,CC(OC(=O)c1cc2ccccc2[nH]1)C(=O)N(C)c1ccccc1 (stereo unspecified),-1.83% (inactive)
11,C[C@@H]1CN([C@@H](C)CO)S(=O)(=O)c2ccc(-c3ccc(C(=O)N(C)C)cc3)cc2O[C@@H]1CN(C)C(=O)Cc1ccccn1,0.616% (inactive)
12,COCC(=O)N(C)C[C@H]1Oc2cc(C#C[C@@H](C)O)ccc2S(=O)(=O)N([C@H](C)CO)C[C@H]1C,9.52% (inactive)
13,CO[C@@H]1CN(C)C(=O)c2cc(NC(=O)c3ccccc3)ccc2OC[C@@H](C)N(C(C)=O)C[C@@H]1C,-6.13% (inactive)
14,C[C@H](CO)N1C[C@H](C)[C@H](CN(C)C(=O)c2ccccc2)OCCCC[C@H](C)Oc2ccc(N(C)C)cc2C1=O,1.62% (inactive)
15,C[C@@H]1CN([C@@H](C)CO)C(=O)c2cc(NC(=O)CCCN(C)C)ccc2O[C@@H]1CN(C)Cc1ccncc1,5.83% (inactive)
16,CO[C@@H]1CN(C)C(=O)c2cc(NC(=O)c3ccno3)ccc2OC[C@@H](C)N(S(C)(=O)=O)C[C@@H]1C,0.04% (inactive)
17,CO[C@H]1CN(C)C(=O)c2cc(NC(=O)C3CC3)ccc2OC[C@@H](C)N(Cc2cc(F)ccc2F)C[C@H]1C,0.743% (inactive)
18,Cc1ccc(-c2cnc3c(c2)C(=O)N([C@@H](C)CO)C[C@H](C)[C@H](CN(C)C(=O)c2cccnc2)O3)cc1,-0.96% (inactive)
19,O=C(C[C@@H]1C=C[C@@H](NC(=O)c2ccc3c(c2)OCO3)[C@H](CO)O1)NC1Cc2ccccc2C1,1.22% (inactive)
20,C[C@@H]1CN([C@@H](C)CO)C(=O)c2cccc(NC(=O)C3CC3)c2O[C@@H]1CN(C)C,80.7% (active)
21,C[C@H]1CN([C@@H](C)CO)C(=O)c2cccc(NC(=O)Nc3ccccc3)c2O[C@@H]1CN(C)S(=O)(=O)c1ccc(F)cc1,-1.52% (inactive)

row,SMILES,lysis activity
1,CO[C@H]1CN(C)C(=O)c2cc(NC(=O)Nc3cccc(F)c3)ccc2OC[C@@H](C)N(C)C[C@H]1C,18.3% (inactive)
2,CCC(=O)Nc1ccc2c(c1)C(=O)N(C)C[C@H](OC)[C@H](C)CN(Cc1ccccc1F)[C@H](C)CO2,3.58% (inactive)
3,O=C(NCc1cccc(F)c1)[C@H]1[C@H](CO)[C@H]2Cn3c(cccc3=O)[C@@H]1N2,0.27% (inactive)
4,C#CCN1C(Cc2ccccc2)C(=O)O[C@H](C2CCCCC2)[C@@H]1/C=C/C1CC1 (stereo partly specified),5.01% (inactive)
5,COC(=O)C[C@@H]1C[C@H]2c3cc(NC(=O)Nc4ccc(F)cc4)ccc3O[C@H]2[C@@H](CO)O1,-7.03% (inactive)
6,CCCC#Cc1ccc2c(c1)O[C@@H](CN(C)C(=O)c1cccnc1)[C@H](C)CN([C@H](C)CO)S2(=O)=O,-4.36% (inactive)
7,C[C@@H]1CN([C@H](C)CO)C(=O)c2cc(C#CC3CCCC3)cnc2O[C@H]1CN(C)S(C)(=O)=O,-1.11% (inactive)
8,O=C(C[C@H]1C=C[C@H](NS(=O)(=O)c2ccc(F)cc2)[C@H](CO)O1)NCc1ccncn1,-3.14% (inactive)
9,C[C@H]1CN([C@@H](C)CO)S(=O)(=O)c2ccc(C3=CCCC3)cc2O[C@H]1CN(C)Cc1cccc(C(=O)O)c1,0.868% (inactive)
10,O=C(Nc1ccccc1)N1C[C@H]2[C@@H](c3ccccc31)[C@@H](CO)N2Cc1cocn1,-2.69% (inactive)
11,O=C(NC[C@@H]1[C@@H](c2ccccc2)[C@H](CO)N1C(=O)C1CCC1)NC1CCCC1,94.8% (active)
12,CCCNC(=O)[C@@H]1[C@@H](CO)[C@@H]2Cn3c(cccc3=O)[C@H]1N2C(=O)C1CC1,1.83% (inactive)
13,C[C@@H]1CN([C@H](C)CO)C(=O)Cc2cc(NC(=O)Nc3cccc4ccccc34)ccc2O[C@@H]1CN(C)Cc1ccc(C(=O)O)cc1,105% (active)
14,CCC(=O)N(C)C[C@@H]1Oc2ncc(C#CCc3ccccc3)cc2C(=O)N([C@H](C)CO)C[C@H]1C,1.55% (inactive)
15,Cc1ccc(S(=O)(=O)Nc2ccc3c(c2)C(=O)N([C@H](C)CO)C[C@@H](C)[C@H](CN(C)C(=O)Nc2ccc(C(F)(F)F)cc2)OCCCC[C@H](C)O3)cc1,-2.02% (inactive)
16,Cc1noc(C)c1S(=O)(=O)Nc1ccc2c(c1)C(=O)N([C@H](C)CO)C[C@@H](C)[C@@H](CN(C)Cc1ccccc1)OCCCC[C@@H](C)O2,0.357% (inactive)
17,CCN1[C@@H]2c3ccc(C4=CCCC4)c(=O)n3C[C@@H]2[C@@H](CO)[C@@H]1C(=O)NCc1ccccn1,1.37% (inactive)
18,C[C@@H]1CN([C@@H](C)CO)C(=O)Cc2cc(NC(=O)NC3CCCCC3)ccc2O[C@H]1CN(C)C(=O)Nc1ccc(C(F)(F)F)cc1,51.4% (inactive)
19,C[C@@H]1CN([C@@H](C)CO)C(=O)Cc2cc(NS(=O)(=O)c3cccs3)ccc2O[C@@H]1CN(C)S(=O)(=O)c1ccc(F)cc1,-1.3% (inactive)
20,CCCC#Cc1cnc2c(c1)C(=O)N([C@H](C)CO)C[C@H](C)[C@H](CN(C)C(=O)c1cnccn1)O2,-1.04% (inactive)
21,Cc1ccc(S(=O)(=O)Nc2ccc3c(c2)C(=O)N([C@@H](C)CO)C[C@H](C)[C@H](CN(C)C(=O)Nc2ccc(C(F)(F)F)cc2)O3)cc1,100% (active)

row,SMILES,lysis activity
1,CCNC(=O)C[C@@H]1CC[C@H]2[C@@H](COc3ccc(NC(=O)Cc4cccs4)cc3C(=O)N2C)O1,-1.39% (inactive)
2,COCC(=O)N(C)C[C@@H]1Oc2cc(C#CCC(C)C)ccc2S(=O)(=O)N([C@@H](C)CO)C[C@@H]1C,0.182% (inactive)
3,CCC(=O)N1[C@@H]2CN(C(=O)Nc3ccc(Cl)cc3)c3ccccc3[C@@H]2[C@@H]1CO,-1.93% (inactive)
4,COc1cccc(S(=O)(=O)N2C[C@@H](O)COC[C@H]3O[C@@H](CC(=O)N4CCOCC4)CC[C@@H]32)c1,2.85% (inactive)
5,COCC(=O)Nc1ccc2c(c1)OC[C@H](C)N(C(=O)c1ccccn1)C[C@@H](C)[C@H](OC)CN(C)C2=O,0.52% (inactive)
6,COc1ccc(S(=O)(=O)N(C)C[C@@H]2Oc3ccc(NC(=O)Nc4c(C)noc4C)cc3C(=O)N([C@H](C)CO)C[C@@H]2C)cc1,-0.689% (inactive) and -2.77% (inactive)
7,C[C@H]1CN([C@@H](C)CO)C(=O)c2cccc(NC(=O)C3CCOCC3)c2O[C@@H]1CN(C)C,-5.09% (inactive)
8,CC(C)NC(=O)N(C)C[C@H]1Oc2cc(-c3cncnc3)ccc2S(=O)(=O)N([C@@H](C)CO)C[C@H]1C,-2.43% (inactive)
9,C[C@H](NC(=O)C[C@@H]1CC[C@@H](NC(=O)Cc2ccccn2)[C@@H](CO)O1)c1ccccc1,0.182% (inactive)
10,CCCC(=O)Nc1ccc2c(c1)C(=O)N(C)[C@@H]1CC[C@H](CC(=O)Nc3cn(C)nc3C)O[C@H]1CO2,6.15% (inactive)
11,CN(C)C(=O)C[C@H]1CC[C@@H](NC(=O)C2CC2)[C@@H](CO)O1,-0.137% (inactive)
12,Cc1ccc(S(=O)(=O)N[C@@H]2CC[C@H](CCNC(=O)C3CCOCC3)O[C@@H]2CO)cc1,-6.3% (inactive)
13,CO[C@H]1CN(C)C(=O)c2cc(NC(=O)Nc3cccc(F)c3)ccc2OC[C@@H](C)N(C)C[C@@H]1C,7.44% (inactive)
14,CCC(=O)Nc1ccc2c(c1)C(=O)N(C)[C@H]1CC[C@H](CC(=O)NC3Cc4ccccc4C3)O[C@H]1CO2,-0.192% (inactive)
15,C[C@@H](NC(=O)C[C@@H]1CC[C@H](NC(=O)Cc2ccccn2)[C@H](CO)O1)c1ccccc1,-0.901% (inactive)
16,O=C(C[C@@H]1C[C@@H]2c3cc(NS(=O)(=O)c4ccc(F)cc4)ccc3O[C@@H]2[C@@H](CO)O1)N1CCOCC1,-1.76% (inactive)
17,COc1ccccc1C#Cc1ccc2c(c1)O[C@H](CN(C)Cc1cccnc1)[C@@H](C)CN([C@H](C)CO)S2(=O)=O,3.3% (inactive)
18,COc1cccc(NC(=O)C[C@H]2CC[C@@H]3[C@@H](COc4ccc(NC(=O)C5CCOCC5)cc4C(=O)N3C)O2)c1,1.2% (inactive)
19,COc1cccc(-c2ccc3n(c2=O)C[C@@H]2[C@@H](CO)[C@H](C(=O)NCC4CC4)N(C(=O)NC(C)C)[C@H]32)c1,-2.16% (inactive)
